This is an account of results in ChEMBL document CHEMBL3797046, “Antioxidant Activity of Individual Steryl Ferulates from Various Cereal Grain Sources” (J Nat Prod, 2016).

Common to all, as to format: physicochemical
A short description of series [1]: Antioxidant activity assessed as DPPH radical scavenging activity at 1.67 uM measured as absorbance (t -> infinity) after 10 secs by UV-visible spectrophotometry. To be noted: 10 s. In outline: (§1)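 DPPH radical decay, antioxidant at 1.67, 16.7 or 60.0 μM. After 10 s of mixing with DPPH, A517 was read at once and then every 15 s for 5 min. The second-order rate constant k and the plateau absorbance (t → ∞) came from curve-fitting absorbance vs time under global second-order kinetics.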

Series [2] is described as follows: Antioxidant activity assessed as DPPH radical scavenging activity at 60 uM measured as absorbance (t -> infinity) after 10 secs by UV-visible spectrophotometry. To be noted: 10 s. The method, boiled down:
as §1

Series [3] can be described thus: Antioxidant activity assessed as superoxide anion radical scavenging activity at 160 uM measured as absorbance (t > infinity) recorded every min for 7 mins by nitroblue tetrazolium assay (reference value: 1.9 +/- 0.01). In outline: (§2)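 Superoxide came from hypoxanthine/xanthine oxidase (2 mM HPX, 0.56 U·mL−1 XOD stocks) with 0.34 mM NBT in 50 mM phosphate buffer pH 7.4. A560 was read every minute for 7 min. Pseudo-first-order rate constant k1 and final NBTH2 absorbance (t → ∞) came from curve-fitting absorbance vs time, with antioxidant at 40, 80 or 160 μM.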

Series [4] in a line: Antioxidant activity assessed as superoxide anion radical scavenging activity at 80 uM measured as absorbance (t > infinity) recorded every min for 7 mins by nitroblue tetrazolium assay (reference value: 1.9 +/- 0.01). The method, boiled down: as §2
Series [5] is described as follows: Antioxidant activity assessed as superoxide anion radical scavenging activity at 40 uM measured as absorbance (t > infinity) recorded every min for 7 mins by nitroblue tetrazolium assay (reference value: 1.9 +/- 0.01). In outline: as §2
Series [6] is described as follows: Antioxidant activity assessed as DPPH radical scavenging activity measured as rate constant after 10 secs by UV-visible spectrophotometry. To be noted: 10 s. In outline:
as §1

Series [7] is described as follows: Antioxidant activity assessed as hydroxyl radical scavenging activity at 5 uM by ESR spin trapping assay. The method, boiled down:
(§3)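 Hydroxyl radicals came from Fenton reaction (H2O2, EDTA, FeSO4 to start) with DMPO spin trap. Samples in ACN (stocks 0.03–0.3 mM) gave final 1.5, 2.5, 5.0 or 15.0 μM; ACN alone served as control. ESR signal was taken as the ratio of the DMPO adduct second-singlet amplitude to the TEMPO (2 μM, daily reference) first-singlet amplitude.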

A short description of series [8]: Antioxidant activity assessed as hydroxyl radical scavenging activity at 15 uM by ESR spin trapping assay. The method, boiled down: as §3
The nature of series [9]: Antioxidant activity assessed as superoxide anion radical scavenging activity at 40 uM measured as rate constant recorded every min for 7 mins by nitroblue tetrazolium assay (reference value: 0.188 +/- 0.001 /min). The method, boiled down: as §2
Series [10] in a line: Antioxidant activity assessed as hydroxyl radical scavenging activity at 1.5 uM by ESR spin trapping assay. In outline: as §3
Series [11] in a line: Antioxidant activity assessed as DPPH radical scavenging activity at 16.7 uM measured as absorbance (t -> infinity) after 10 secs by UV-visible spectrophotometry. To be noted: 10 s. In outline:
as §1

Series [12] is described as follows: Antioxidant activity assessed as hydroxyl radical scavenging activity at 2.5 uM by ESR spin trapping assay. The method, boiled down:
as §3

A short description of series [13]: Antioxidant activity assessed as superoxide anion radical scavenging activity at 160 uM measured as rate constant recorded every min for 7 mins by nitroblue tetrazolium assay (reference value: 0.188 +/- 0.001 /min). The method, boiled down:
as §2

Series [14] in a line: Antioxidant activity assessed as superoxide anion radical scavenging activity at 80 uM measured as rate constant recorded every min for 7 mins by nitroblue tetrazolium assay (reference value: 0.188 +/- 0.001 /min). The method, boiled down:
as §2

A short description of series [15]: Antioxidant activity assessed as superoxide anion radical scavenging activity measured as rate constant recorded every min for 7 mins by nitroblue tetrazolium assay. The method, boiled down: as §2

Consider `COC(=O)/C=C/c1ccc(O)c(OC)c1`, for which the Activity came out at 1.008 in series [1]; 0.57 in [2]; 1.6 in series [3]; 1.72 in series [4]; 1.9 in [5]; 36% in series [7]. For the same compound, the Activity in series [8] is recorded as 43%; in [10], 19%; in series [11] it was 0.896; in series [12], 31%. The K turned out to be 14000 M⁻¹ s⁻¹ in series [6], 0.15 min⁻¹ in series [9], 0.14 min⁻¹ in series [13] and 0.15 min⁻¹ in [14].
As for `CC[C@H](/C=C/[C@@H](C)[C@H]1CC[C@H]2[C@@H]3CC=C4C[C@@H](OC(=O)/C=C/c5ccc(O)c(OC)c5)CC[C@]4(C)[C@H]3CC[C@]12C)C(C)C`, the Activity in series [1] stood at 1.144; in series [2] it was 0.72; in [3] it was 1.78; in [4], 1.76; in series [5], 1.68; in [7], 30%. For the same compound, the Activity was 44% in [8]; 23% in [10]; “Dose-dependent effect” in [15]; 1.01 in [11]; 26% in series [12]. Further, the K in series [6] amounted to 12000 M⁻¹ s⁻¹; in series [9], 0.18 min⁻¹; in series [13] it was 0.11 min⁻¹; in [14], 0.11 min⁻¹.
Turning to `COc1cc(/C=C/C(=O)O[C@H]2CC[C@@]3(C)[C@@H](CC[C@@H]4[C@@H]3CC[C@]3(C)[C@@H]([C@H](C)CC[C@@H](C)C(C)C)CC[C@@H]43)C2)ccc1O`, the Activity came out at 1.198 in series [1]; 0.79 in [2]; 1.57 in [3]; 1.47 in series [4]; 1.89 in series [5]; 34% in series [7]. The Activity in series [8] is listed as 43%; in [10], 23%; in series [11], 1.091; in series [12], 27%. Further, the K was determined as 18000 M⁻¹ s⁻¹ in [6], 0.13 min⁻¹ in series [9], 0.13 min⁻¹ in series [13] and 0.19 min⁻¹ in series [14].
Consider `CC[C@H](CC[C@@H](C)[C@H]1CC[C@H]2[C@@H]3CC=C4C[C@@H](OC(=O)/C=C/c5ccc(O)c(OC)c5)CC[C@]4(C)[C@H]3CC[C@]12C)C(C)C`, for which the Activity in series [1] amounted to 1.298; in series [2] it was 0.64; in series [3] it was 1.16; in [4], 1.38; in [5], 1.64; in series [7], 31%. The Activity in series [8] was 43%; in [10], 20%; in series [15], “Dose-dependent effect”; in series [11], 0.944; in [12], 24%. In addition, the K in series [6] was found to be 13000 M⁻¹ s⁻¹; in series [9], 0.19 min⁻¹; in series [13], 0.13 min⁻¹; in [14] it was 0.19 min⁻¹.
On to `CC[C@H](CC[C@@H](C)[C@H]1CC[C@H]2[C@@H]3CC[C@H]4C[C@@H](OC(=O)/C=C/c5ccc(O)c(OC)c5)CC[C@]4(C)[C@H]3CC[C@]12C)C(C)C`, for which the Activity in [1] is 1.156; in series [2], 0.64; in series [3], 1.47; in series [4], 1.35; in series [5], 1.85; in series [7] it was 28%. The Activity in [8] came to 40%; in [10], 22%; in series [11], 0.991; in [12], 25%. The K in series [6] came out at 15000 M⁻¹ s⁻¹; in series [9], 0.14 min⁻¹; in series [13], 0.14 min⁻¹; in series [14] it was 0.21 min⁻¹.
Regarding `COc1cc(/C=C/C(=O)O[C@H]2CC[C@@]3(C)C(=CC[C@H]4[C@@H]5CC[C@H]([C@H](C)CC[C@@H](C)C(C)C)[C@@]5(C)CC[C@@H]43)C2)ccc1O`, the Activity was 1.273 in [1]; 0.7 in series [2]; 1.19 in [3]; 1.4 in series [4]; 1.65 in series [5]; 29% in series [7]. Also, the Activity in series [8] was 39%; in series [10] it was 21%; in series [15] it was “Dose-dependent effect”; in [11], 1.045; in series [12] it was 25%. Also, the K in [6] was 13000 M⁻¹ s⁻¹; in series [9], 0.17 min⁻¹; in [13], 0.13 min⁻¹; in series [14] it was 0.18 min⁻¹.
In the case of `COc1cc(/C=C/C(=O)O[C@H]2CC[C@@]3(C)C(=CC[C@H]4[C@@H]5CC[C@H]([C@H](C)CCCC(C)C)[C@@]5(C)CC[C@@H]43)C2)ccc1O`, the Activity in series [1] was found to be 1.245; in series [2] it was 0.74; in [3], 1.82; in series [4] it was 1.71; in [5], 1.76; in [7], 30%. Further, the Activity in [8] is reported as 40%; in series [10], 24%; in series [15] it was “Dose-dependent effect”; in series [11], 0.979; in series [12] it was 24%. In addition, the K in [6] came to 12000 M⁻¹ s⁻¹; in [9] it was 0.17 min⁻¹; in [13] it was 0.11 min⁻¹; in series [14] it was 0.11 min⁻¹.
As for `CCOC(=O)/C=C/c1ccc(O)c(OC)c1` [ETHYL FERULATE], the Activity in [1] is listed as 0.992; in [2], 0.58; in series [3], 1.6; in series [4], 1.7; in series [5], 1.9; in series [7], 36%. The Activity stood at 42% in series [8], 19% in series [10], 0.851 in [11] and 29% in series [12]. The K amounted to 13000 M⁻¹ s⁻¹ in series [6], 0.14 min⁻¹ in series [9], 0.13 min⁻¹ in series [13] and 0.16 min⁻¹ in series [14].
On to `COc1cc(/C=C/C(=O)O)ccc1O` [FERULATE], for which the Activity in [1] is reported as 1.232; in [2] it was 0.53; in series [3] it was 1.03; in series [4], 1.4; in [5] it was 1.27; in series [7] it was 33%. The Activity in [8] amounted to 40%; in series [10], 23%; in series [11], 0.913; in series [12], 26%. Besides, the K in series [6] is 12000 M⁻¹ s⁻¹; in series [9], 0.2 min⁻¹; in series [13], 0.19 min⁻¹; in [14], 0.14 min⁻¹.
In the case of `Oc1cccc(O)c1O` [PYROGALLOL], in series [6], the K came out at 120000 M⁻¹ s⁻¹.
